Test results published in PMC6287672 (International Journal for Parasitology: Drugs and Drug …, 2018).

Assays:
Assay in all cases: two-electrode voltage clamp, Xenopus oocytes
Type in all cases: cell-based
[1] = target: T1, Hco-UNC-49BC (Haemonchus contortus, UniProt D6BK80)
T1 sequence (D6BK80 22-496): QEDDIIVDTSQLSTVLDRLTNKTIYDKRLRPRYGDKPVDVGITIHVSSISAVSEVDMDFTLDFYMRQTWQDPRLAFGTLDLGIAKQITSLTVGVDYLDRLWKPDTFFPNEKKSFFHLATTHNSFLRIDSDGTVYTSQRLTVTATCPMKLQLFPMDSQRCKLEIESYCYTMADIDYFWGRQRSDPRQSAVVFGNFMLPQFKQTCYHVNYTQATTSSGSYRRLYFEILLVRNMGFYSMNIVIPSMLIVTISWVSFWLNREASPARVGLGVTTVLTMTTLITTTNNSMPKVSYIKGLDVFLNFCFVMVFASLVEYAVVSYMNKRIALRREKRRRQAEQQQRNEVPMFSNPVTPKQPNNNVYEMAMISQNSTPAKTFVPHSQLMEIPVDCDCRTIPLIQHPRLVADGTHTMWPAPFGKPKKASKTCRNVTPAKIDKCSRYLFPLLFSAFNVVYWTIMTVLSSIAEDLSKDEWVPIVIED
T1 sequence (D6BJF3 22-440 partner): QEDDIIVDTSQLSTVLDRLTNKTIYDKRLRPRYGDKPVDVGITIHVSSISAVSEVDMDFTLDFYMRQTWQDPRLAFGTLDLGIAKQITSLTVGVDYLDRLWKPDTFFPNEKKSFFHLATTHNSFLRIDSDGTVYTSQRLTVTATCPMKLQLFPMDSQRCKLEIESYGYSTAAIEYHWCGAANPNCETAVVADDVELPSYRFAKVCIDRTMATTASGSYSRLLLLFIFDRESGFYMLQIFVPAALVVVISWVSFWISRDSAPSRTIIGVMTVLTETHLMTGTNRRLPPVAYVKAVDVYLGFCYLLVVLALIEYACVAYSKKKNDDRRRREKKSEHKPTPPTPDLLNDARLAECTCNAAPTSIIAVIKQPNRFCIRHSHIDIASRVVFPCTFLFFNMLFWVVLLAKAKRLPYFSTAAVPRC
In short: (§1)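 Oocytes from X. laevis, collagenase-treated in OR-2 (pH 7.5) for 2 h, were co-injected with wild-type or mutant hco-unc-49b cRNA plus wild-type hco-unc-49c cRNA and kept 48 h at 20ᵒC in supplemented ND96. Cells were clamped at −60 mV and GABA in ND96 was perfused, with 1–2 min ND96 washes between doses. Currents were normalised to each oocyte's maximal GABA response and fitted with a variable-slope Hill equation (≥5 oocytes, two batches).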

[2] = target: T2, Hco-UNC-49BC (Haemonchus contortus, UniProt D6BK80, R241K)
T2 sequence (D6BK80 22-496 R241K): T1 sequence (D6BK80 22-496)
T2 sequence (D6BJF3 22-440 partner): T1 sequence (D6BJF3 22-440 partner)
In short: as §1

[3] = target: T3, Hco-UNC-49BC (Haemonchus contortus, UniProt D6BK80, H137A)
T3 sequence (D6BK80 22-496 H137A): T1 sequence (D6BK80 22-496)
T3 sequence (D6BJF3 22-440 partner): T1 sequence (D6BJF3 22-440 partner)
In short: as §1

[4] = target: T4, Hco-UNC-49BC (Haemonchus contortus, UniProt D6BK80, H137K)
T4 sequence (D6BK80 22-496 H137K): T1 sequence (D6BK80 22-496)
T4 sequence (D6BJF3 22-440 partner): T1 sequence (D6BJF3 22-440 partner)
In short: as §1

[5] = target: T5, Hco-UNC-49BC (Haemonchus contortus, UniProt D6BK80, R241A)
T5 sequence (D6BK80 22-496 R241A): T1 sequence (D6BK80 22-496)
T5 sequence (D6BJF3 22-440 partner): T1 sequence (D6BJF3 22-440 partner)
In short: as §1

[6] = target: T6, Hco-UNC-49BC (Haemonchus contortus, UniProt D6BK80, D83T)
T6 sequence (D6BK80 22-496 D83T): T1 sequence (D6BK80 22-496)
T6 sequence (D6BJF3 22-440 partner): T1 sequence (D6BJF3 22-440 partner)
In short: as §1

[7] = target: T7, Hco-UNC-49BC (Haemonchus contortus, UniProt D6BK80, E131A)
T7 sequence (D6BK80 22-496 E131A): T1 sequence (D6BK80 22-496)
T7 sequence (D6BJF3 22-440 partner): T1 sequence (D6BJF3 22-440 partner)
In short: as §1

[8] = target: T8, Hco-UNC-49BC (Haemonchus contortus, UniProt D6BK80, D83E)
T8 sequence (D6BK80 22-496 D83E): T1 sequence (D6BK80 22-496)
T8 sequence (D6BJF3 22-440 partner): T1 sequence (D6BJF3 22-440 partner)
In short: as §1

[9] = target: T9, Hco-UNC-49BC (Haemonchus contortus, UniProt D6BK80, R159A)
T9 sequence (D6BK80 22-496 R159A): T1 sequence (D6BK80 22-496)
T9 sequence (D6BJF3 22-440 partner): T1 sequence (D6BJF3 22-440 partner)
In short: as §1

[10] = target: T10, Hco-UNC-49BC (Haemonchus contortus, UniProt D6BK80, D83C)
T10 sequence (D6BK80 22-496 D83C): T1 sequence (D6BK80 22-496)
T10 sequence (D6BJF3 22-440 partner): T1 sequence (D6BJF3 22-440 partner)
In short: as §1

[11] = target: T11, Hco-UNC-49BC (Haemonchus contortus, UniProt D6BK80, D83N)
T11 sequence (D6BK80 22-496 D83N): T1 sequence (D6BK80 22-496)
T11 sequence (D6BJF3 22-440 partner): T1 sequence (D6BJF3 22-440 partner)
In short: as §1

NCCCC(=O)O [GABA]
EC50 [1]: 68 ± 17 µM
EC50 [2]: 3790 ± 435 µM
EC50 [3]: 2170 ± 173 µM
EC50 [4]: 4170 ± 745 µM
EC50 [5]: 5170 ± 473 µM
EC50 [6]: 520 ± 34 µM
EC50 [7]: 219 ± 21 µM
EC50 [8]: 276 ± 37 µM
EC50 [9]: 5470 ± 396 µM
EC50 [10]: 454 ± 47 µM
EC50 [11]: 342 ± 30 µM
